Laboratory results taken from ChEMBL document CHEMBL4014306, “Pyrazolopyrimidines as Potent Stimulators for Transient Receptor Potential Canonical 3/6/7 Channels” (J Med Chem, 2017).
The source made the active and inactive calls. The calls are words filed in the database; no cut-off is given here.

Key:
Type in all cases: cell-based
HEK293 = assay: Induction of intracellular calcium level in HEK293 cells at 30 uM measured for 2.5 mins by Fluo-4-AM dye based FLIPR assay; conditions: human, hek293, 2.5 min
[1] = biological target: T1, Short transient receptor potential channel 7 (Homo sapiens) (UniProt Q9HCX4); assay: Agonist activity at human TRPC7 expressed in HEK293 cells assessed as increase in membrane depolarization measured for 2.5 mins in presence of 2 mM Ca2+ by FLIPR membrane potential dye-based fluorescence assay
T1 sequence (whole entry): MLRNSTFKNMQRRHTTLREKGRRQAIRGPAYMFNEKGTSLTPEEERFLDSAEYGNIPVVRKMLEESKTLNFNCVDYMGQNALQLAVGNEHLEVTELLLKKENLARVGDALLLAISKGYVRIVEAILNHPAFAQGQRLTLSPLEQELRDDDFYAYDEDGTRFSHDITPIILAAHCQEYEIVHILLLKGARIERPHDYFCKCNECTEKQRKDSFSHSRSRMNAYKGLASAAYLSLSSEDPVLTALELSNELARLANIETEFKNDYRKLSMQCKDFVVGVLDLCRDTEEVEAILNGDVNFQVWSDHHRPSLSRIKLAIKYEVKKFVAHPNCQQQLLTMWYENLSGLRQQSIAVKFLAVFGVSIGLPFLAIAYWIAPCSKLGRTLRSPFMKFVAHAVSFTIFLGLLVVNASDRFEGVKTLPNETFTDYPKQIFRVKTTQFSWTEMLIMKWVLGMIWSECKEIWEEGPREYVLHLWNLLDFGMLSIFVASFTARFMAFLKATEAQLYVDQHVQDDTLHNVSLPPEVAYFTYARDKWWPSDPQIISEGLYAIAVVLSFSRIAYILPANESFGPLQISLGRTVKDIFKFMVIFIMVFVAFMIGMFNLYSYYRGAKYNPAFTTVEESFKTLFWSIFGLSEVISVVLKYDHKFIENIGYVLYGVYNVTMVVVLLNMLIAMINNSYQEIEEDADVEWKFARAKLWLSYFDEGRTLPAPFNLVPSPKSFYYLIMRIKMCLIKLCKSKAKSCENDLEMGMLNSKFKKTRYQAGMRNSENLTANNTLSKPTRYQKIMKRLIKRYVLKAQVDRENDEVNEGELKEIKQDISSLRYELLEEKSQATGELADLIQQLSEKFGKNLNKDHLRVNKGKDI

[2] = biological target: T2, Short transient receptor potential channel 7 (Homo sapiens, UniProt Q9HCX4); assay: (§1) Agonist activity at human TRPC7 receptor expressed in HEK293 cells assessed as induction of channel current in presence of 0.1 mM Ca2+ by whole cell patch-clamp method
T2 sequence (Q9HCX4 whole entry): T1 sequence (whole entry)
In short: (§2)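 Whole-cell voltage clamp on doxycycline-induced stable HEK293 TRPC7 cells. Pipette (mM): 110 CsCl, 10 HEPES, 10 BAPTA, 1 MgCl2, 4.77 CaCl2 (400 nM free Ca2+), pH 7.2. Bath has 0.1 mM CaCl2, and compound is perfused in bath at increasing concentrations. Ramps run from +100 to −100 mV (100 ms) every 1 s from a 0 mV hold.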

[3] = biological target: T1, Short transient receptor potential channel 7 (Homo sapiens); assay: as §1; in short: as §2

Compound: CCOC(=O)N1CCC(c2cc(O)n3nc(C)c(-c4ccc(F)cc4)c3n2)CC1
- Activity (HEK293): Non-Toxic
- Activity [1]: Active
- EC50 [2]: 1.13 µM
- Activity [3]: Dose-dependent effect
